Measurements from ChEMBL document CHEMBL3526009, “Breast cancer resistance protein (ABCG2) determines distribution of genistein phase II metabolites: reevaluation of the roles of ABCG2 in the disposition of genistein” (Drug Metab Dispos, 2012).

Tests used:
[1] = Stability in potassium phosphate buffer at pH 7.4 up to 4 hrs; format: physicochemical; settings: pH 7.4, 4 h
Procedure, shortened: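 Negative control run under the blood-incubation conditions but in 50 mM potassium phosphate buffer, pH 7.4, instead of blood. Genistein glucuronides (G-7-G plus G-4′-G, with aglycone) or sulfates (G-7-S plus G-4′-S, with aglycone) held at 37°C in a shaking water bath up to 4 h. Sampled at 0, 60, 120 and 240 min and read by UPLC-MS/MS.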

[2] = Biliary excretion in wild-type FVB mouse treated with genistein measured after 2.5 hrs post intestinal perfusion by UPLC-MS/MS analysis; format: ADME, Bile; settings: in vivo, other
Procedure, shortened: (§1)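 Gallbladder bile taken after 2.5 h of simultaneous small intestine/colon perfusion with 10 μM genistein (HBSS pH 7.4, 0.191 ml/min) in FVB or Bcrp1(−/−) mice (n = 4). Bile diluted 20-fold in HBSS, daidzein internal standard in acetonitrile added, dried and reconstituted. Genistein and conjugates quantified by UPLC-MS/MS.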

[3] = test system: Blood; assay: Stability in Wistar rat blood at 3 uM up to 4 hrs by UPLC-MS/MS analysis; format: ADME, tissue-based
Procedure, shortened: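 Genistein glucuronide mixture (G-7-G plus G-4′-G, 3 μM) with 3.8 μM genistein incubated in fresh rat whole blood, 37°C shaking water bath. Sampled at 0, 60, 120 and 240 min. Reaction stopped with acetonitrile containing daidzein internal standard. Genistein and conjugates quantified by UPLC-MS/MS using multiple reaction monitoring. n = 3.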

[4] = Biliary excretion in BCRP-/- mouse treated with genistein measured after 2.5 hrs post intestinal perfusion by UPLC-MS/MS analysis; format: ADME, Bile; settings: in vivo, other; procedure, shortened: as §1

Stability [1]: Stable | Drug excretion [2]: metabolite_detected | Stability [3]: Stable | Drug excretion [4]: metabolite_detected
SMILES: O=C(O)[C@H]1O[C@@H](Oc2ccc(-c3coc4cc(O)cc(O)c4c3=O)cc2)[C@H](O)[C@@H](O)[C@@H]1O
